From ChEMBL document CHEMBL1128448, “Synthesis and antifungal activity of new azole derivatives containing an N-acylmorpholine ring” (1995)
In brackets after ≈: the same amount, converted by molar mass.

Legend:
Aspergillus fumigatus = test: In vitro evaluation of minimum inhibitory concentration against Aspergillus fumigatus 33; format: functional; conditions: Aspergillus fumigatus; read-out: MIC
Method in brief: (§1)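 Stocks are 800 μg/mL in 50% ethanol. Each plate gets 10 μL of inoculum at 10^5 cfu/mL. Incubation at 25 °C, 48 h for yeasts and 120 h for dermatophytes and molds. Organisms are ATCC strains or clinical isolates.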

Aspergillus niger = test: In vitro evaluation of minimum inhibitory concentration against Aspergillus niger 18; format: functional; conditions: Aspergillus niger; read-out: MIC; method in brief: as §1
Candida albicans [1] = test: In vitro evaluation of minimum inhibitory concentration against Candida albicans 76; format: functional; method in brief: as §1
Candida albicans [2] = test: Evaluation of In vitro antifungal activity against Candida albicans 2.01 by broth macro dilution method; format: functional
Method in brief: (§2)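 Yeast MIC and MFC by broth macrodilution per NCCLS M27-P in RPMI-1640 buffered with 0.165 M MOPS. Fluconazole in sterile water, other drugs in DMSO. C. parapsilosis ATCC 22019 is the reference strain in each run. MIC is the lowest concentration with turbidity ≤ the 80% inhibition standard. For MFC, 0.04 mL from clear tubes is plated on Sabouraud agar; MFC is the lowest concentration giving ≤1 colony.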

Candida albicans [3] = test: Evaluation of In vitro antifungal activity against Candida albicans 31 by broth macro dilution method; format: functional; method in brief: as §2
Candida albicans [4] = test: Evaluation of In vitro antifungal activity against Candida albicans 406 by broth macro dilution method; format: functional; method in brief: as §2
Candida albicans [5] = test: Evaluation of In vitro antifungal activity against Candida albicans ATCC 10231 by broth macro dilution method; format: functional; method in brief: as §2
Candida albicans [6] = test: Evaluation of In vitro antifungal activity against Candida albicans C52 by broth macro dilution method; format: functional; method in brief: as §2
Candida albicans [7] = test: Evaluation of […] antifungal activity against Candida albicans 60 by broth macro dilution method; format: functional; method in brief: as §2
[8] = tested on: Meyerozyma guilliermondii; test: Evaluation of In vitro antifungal activity against Candida guilliermondii 26 by broth macro dilution method; format: functional; method in brief: as §2
[9] = tested on: Meyerozyma guilliermondii; test: In vitro evaluation of minimum inhibitory concentration against Candida guilliermondii 26; format: functional; conditions: Meyerozyma guilliermondii; read-out: MIC; method in brief: as §1
Pichia kudriavzevii [10] = test: Evaluation of In vitro antifungal activity against Candida krusei 70 by broth macro dilution method; format: functional; method in brief: as §2
Pichia kudriavzevii [11] = test: In vitro evaluation of minimum inhibitory concentration against Candida krusei 70; format: functional; conditions: Pichia kudriavzevii; read-out: MIC; method in brief: as §1
Kluyveromyces marxianus [12] = test: Evaluation of In vitro antifungal activity against Candida pseudotropicalis ATCC 28838 by broth macro dilution method; format: functional; method in brief: as §2
Kluyveromyces marxianus [13] = test: Evaluation of In vitro antifungal activity against yeasts by broth macro dilution method; format: functional; method in brief: as §2
Candida parapsilosis [14] = test: Evaluation of In vitro antifungal activity against Candida parapsilosis ATCC 22019 by broth macro dilution method; format: functional; conditions: Lodderomyces parapsilosis; method in brief: as §2
Candida parapsilosis [15] = test: Evaluation of In vitro antifungal activity against Candida parapsilosis C292 by broth macro dilution method; format: functional; conditions: Lodderomyces parapsilosis; method in brief: as §2
Candida parapsilosis [16] = test: Evaluation of In vitro antifungal activity against Candida parapsilosis C74 by broth macro dilution method; format: functional; conditions: Lodderomyces parapsilosis; method in brief: as §2
Candida parapsilosis [17] = test: In vitro evaluation of minimum inhibitory concentration against Candida parapsilosis 61; format: functional; conditions: Lodderomyces parapsilosis; read-out: MIC; method in brief: as §1
Candida tropicalis [18] = test: Evaluation of In vitro antifungal activity against Candida tropicalis 2.11 by broth macro dilution method; format: functional; method in brief: as §2
Candida tropicalis [19] = test: Evaluation of In vitro antifungal activity against Candida tropicalis 50 by broth macro dilution method; format: functional; method in brief: as §2
Cryptococcus neoformans [20] = test: Evaluation of In vitro antifungal activity against Cryptococcus neoformans 74 by broth macro dilution method; format: functional; method in brief: as §2
Cryptococcus neoformans [21] = test: Evaluation of In vitro antifungal activity against Cryptococcus neoformans 87 by broth macro dilution method; format: functional; method in brief: as §2
Mus sp. [22] = test: In vivo evaluation of % survival rate after peroral administration on 3rd day at dose 0.5 mg/kg; format: functional; conditions: route oral
Mus sp. [23] = test: In vivo evaluation of % survival rate after peroral administration on 3rd day at dose 1 mg/kg; format: functional; conditions: Mus sp., po
Mus sp. [24] = test: In vivo evaluation of % survival rate after peroral administration on 5th day at dose 0.5 mg/kg; format: functional; conditions: route oral
Mus sp. [25] = test: In vivo evaluation of % survival rate after peroral administration on 5th day at dose 1 mg/kg; format: functional; conditions: Mus sp., po
Mus musculus = test: In vivo evaluation of % survival rate after peroral administration on 7th day at dose 0.5 mg/kg; format: functional; conditions: Mus musculus, po
Mus sp. [26] = test: In vivo evaluation of % survival rate after peroral administration on 7th day at dose 1 mg/kg; format: functional; conditions: route oral, 1 mg/kg
Mus sp. [27] = test: In vivo evaluation of % survival rate after peroral administration on 9th day at dose 1 mg/kg; format: functional; conditions: route oral, 1 mg/kg
Microsporum canis = test: In vitro evaluation of minimum inhibitory concentration against Microsporum canis 47; format: functional; conditions: Microsporum canis; read-out: MIC; method in brief: as §1
Nannizzia gypsea = test: In vitro evaluation of minimum inhibitory concentration against Microsporum gypseum 22; format: functional; conditions: Nannizzia gypsea; read-out: MIC; method in brief: as §1
Nakaseomyces glabratus = test: Evaluation of In vitro antifungal activity against Torulopsis glabrata 78 by broth macro dilution method; format: functional; method in brief: as §2
Trichophyton benhamiae = test: In vitro evaluation of minimum inhibitory concentration against Trichophyton mentagrophytes 23; format: functional, Arthroderma benhamiae; conditions: Trichophyton benhamiae; read-out: MIC; method in brief: as §1
Trichophyton rubrum = test: In vitro evaluation of minimum inhibitory concentration against Trichophyton rubrum 90; format: functional; conditions: Trichophyton rubrum; read-out: MIC; method in brief: as §1
Pichia kudriavzevii [28] = test: Evaluation of In vitro antifungal activity against Candida krusei C64 by broth macro dilution method; format: functional; method in brief: as §2
Candida parapsilosis [29] = test: Evaluation of In vitro antifungal activity against Candida parapsilosis 2.07 by broth macro dilution method; format: functional; conditions: Lodderomyces parapsilosis; method in brief: as §2
Candida parapsilosis [30] = test: Evaluation of In vitro antifungal activity against Candida parapsilosis ATCC 141095 by broth macro dilution method; format: functional; conditions: Lodderomyces parapsilosis; method in brief: as §2
Aspergillus flavus = test: In vitro evaluation of minimum inhibitory concentration against Aspergillus flavus 19; format: functional; conditions: Aspergillus flavus; read-out: MIC; method in brief: as §1
Candida albicans [31] = test: Evaluation of In vitro antifungal activity against Candida albicans C56 by broth macro dilution method; format: functional; method in brief: as §2
Rattus norvegicus = test: In vivo evaluation of antifungal activity against vaginal candidosis in rat at dose 0.25 mg/kg on 15th day; format: functional
Method in brief: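 Groups of 10 female Wistar rats given estradiol 25 mg/kg sc on day -5, infected intravaginally with C. albicans by sterile swab on day 0; infection confirmed on day 3 by swab culture (TSB, then Sabouraud agar). Oral dosing once daily on days 3, 4, 5; vehicle controls. Vaginal swabs cultured on days 10 and 15; read-out % cured (culture-negative).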

Candida albicans [32] = test: Evaluation of In vitro antifungal activity against Candida albicans 60 by broth macro dilution method

C[C@H]1N(C(=O)c2ccc(C(F)(F)F)cc2)C[C@H](O)O[C@@]1(Cn1cncn1)c1ccc(F)cc1F (stereo in doubt; (-)-39a)
MIC (Aspergillus fumigatus): 80 µg/mL (≈ 166 µM)
MIC (Aspergillus niger): > 80 µg/mL
MIC (Candida albicans [1]): 10 µg/mL (≈ 20.7 µM)
MFC (Candida albicans [2]): > 64 µg/mL
MIC (Candida albicans [2]): 2 µg/mL (≈ 4.15 µM)
MFC (Candida albicans [3]): > 64 µg/mL
MIC (Candida albicans [3]): 0.5 µg/mL (≈ 1.04 µM)
MFC (Candida albicans [4]): > 64 µg/mL
MIC (Candida albicans [4]): 1 µg/mL (≈ 2.07 µM)
MFC (Candida albicans [5]): > 64 µg/mL
MIC (Candida albicans [5]): 0.5 µg/mL (≈ 1.04 µM)
MFC (Candida albicans [6]): > 64 µg/mL
MIC (Candida albicans [6]): 0.5 µg/mL (≈ 1.04 µM)
MIC (Candida albicans [7]): 1 µg/mL (≈ 2.07 µM)
MFC [8]: > 64 µg/mL
MIC [8]: 32 µg/mL (≈ 66.3 µM)
MIC [9]: 80 µg/mL (≈ 166 µM)
MFC (Pichia kudriavzevii [10]): > 64 µg/mL
MIC (Pichia kudriavzevii [10]): > 64 µg/mL
MIC (Pichia kudriavzevii [11]): > 80 µg/mL
MFC (Kluyveromyces marxianus [12]): 64 µg/mL (≈ 133 µM)
MIC (Kluyveromyces marxianus [13]): 0.5 µg/mL (≈ 1.04 µM)
MFC (Candida parapsilosis [14]): 32 µg/mL (≈ 66.3 µM)
MIC (Candida parapsilosis [14]): 16 µg/mL (≈ 33.2 µM)
MFC (Candida parapsilosis [15]): > 64 µg/mL
MIC (Candida parapsilosis [15]): 8 µg/mL (≈ 16.6 µM)
MFC (Candida parapsilosis [16]): 32 µg/mL (≈ 66.3 µM)
MIC (Candida parapsilosis [16]): 2 µg/mL (≈ 4.15 µM)
MIC (Candida parapsilosis [17]): 40 µg/mL (≈ 82.9 µM)
MFC (Candida tropicalis [18]): > 64 µg/mL
MIC (Candida tropicalis [18]): 64 µg/mL (≈ 133 µM)
MFC (Candida tropicalis [19]): > 64 µg/mL
MIC (Candida tropicalis [19]): > 64 µg/mL
MFC (Cryptococcus neoformans [20]): 2 µg/mL (≈ 4.15 µM)
MIC (Cryptococcus neoformans [20]): 0.25 µg/mL (≈ 0.518 µM)
MFC (Cryptococcus neoformans [21]): > 64 µg/mL
MIC (Cryptococcus neoformans [21]): 4 µg/mL (≈ 8.29 µM)
survival at 0.5 mg/kg (Mus sp. [22]): 100%
survival at 1 mg/kg (Mus sp. [23]): 100%
survival at 0.5 mg/kg (Mus sp. [24]): 100%
survival at 1 mg/kg (Mus sp. [25]): 100%
survival at 0.5 mg/kg (Mus musculus): 80%
Survival (Mus sp. [26]): 100%
Survival (Mus sp. [27]): 100%
MIC (Microsporum canis): 40 µg/mL (≈ 82.9 µM)
MIC (Nannizzia gypsea): 80 µg/mL (≈ 166 µM)
MFC (Nakaseomyces glabratus): > 64 µg/mL
MIC (Nakaseomyces glabratus): > 64 µg/mL
MIC (Trichophyton benhamiae): > 80 µg/mL
MIC (Trichophyton rubrum): 40 µg/mL (≈ 82.9 µM)
MFC (Pichia kudriavzevii [28]): > 64 µg/mL
MIC (Pichia kudriavzevii [28]): > 64 µg/mL
MFC (Candida parapsilosis [29]): > 64 µg/mL
MIC (Candida parapsilosis [29]): 4 µg/mL (≈ 8.29 µM)
MFC (Candida parapsilosis [30]): > 64 µg/mL
MIC (Candida parapsilosis [30]): > 64 µg/mL
MIC (Aspergillus flavus): > 80 µg/mL
MFC (Candida albicans [31]): > 64 µg/mL
MIC (Candida albicans [31]): 1 µg/mL (≈ 2.07 µM)
Cure rate (Rattus norvegicus): 100%
MFC (Candida albicans [32]): > 64 µg/mL
